This note sets out measurements from ChEMBL document CHEMBL2062375, “Discovery of an orally efficacious inhibitor of anaplastic lymphoma kinase” (J Med Chem, 2012).

Calls of active or inactive are those of the source. No cut-off for these calls is given here.

Data set [1] is described as follows: Cmax in rat at 30 mg/kg, po. The arrangement: dose 30 mg/kg, route oral. The data set is classed as ADME, organism-based. The note with it: in vivo. The procedure, abridged:
(§1)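 Rat oral dose escalation at 10, 30, 55 and 100 mg/kg. Gavage at 5 mL/kg in 40% HPβCD after an overnight fast. Serial tail-vein blood was drawn into heparinized tubes. Plasma was protein-precipitated with acetonitrile and assayed by LC-MS/MS. Cmax and AUC0–12 were derived noncompartmentally; n = 2 at 10 mg/kg.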

In data set [2] the test system is Rattus norvegicus. Put plainly: Ratio of AUC (0 to 12 h) at 10 mg/kg, po to AUC (0 to 12 h) at 100 mg/kg, po in rat. It is filed as ADME, organism-based. The note with it: in vivo. The procedure, abridged:
(§2)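 Oral dose-escalation PK study in rats at 10, 30, 55 and 100 mg/kg. […] The ratio compares the 10 mg/kg value with the 100 mg/kg value.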

The subject of data set [3] is Rattus norvegicus. Kind of data set: Ratio of Cmax at 10 mg/kg, po to Cmax at 100 mg/kg, po in rat. It is filed as ADME, organism-based. As to conditions: in vivo. In short, it runs like this: as §2
Data set [4] in a line: AUC (0 to 12 hrs) in rat 10 mg/kg, po. It is filed as ADME, organism-based. The arrangement: time < 12 hr, dose 10 mg/kg, route oral. As to conditions: plasma. In short, it runs like this: as §1
Data set [5] is described as follows: AUC (0 to 12 hrs) in rat 55 mg/kg, po. It is filed as ADME, organism-based. The arrangement: time < 12 hr, dose 55 mg/kg, route oral. The note with it: plasma. The procedure, abridged:
as §1

Data set [6] is described as follows: Cmax in rat at 100 mg/kg, po. It is filed as ADME, organism-based. Set-up: dose 100 mg/kg, route oral. The note with it: in vivo. In short, it runs like this:
as §1

Data set [7] is described as follows: Cmax in rat at 55 mg/kg, po. It is filed as ADME, organism-based. The arrangement: dose 55 mg/kg, route oral. As to conditions: in vivo. The procedure, abridged: as §1
Data set [8] in a line: Cmax in rat at 10 mg/kg, po. The data set is classed as ADME, organism-based. The arrangement: dose 10 mg/kg, route oral. As to conditions: in vivo. In short, it runs like this: as §1
Data set [9] has as its system KARPAS-299. Kind of data set: Antitumor activity against human KARPAS299 cells expressing NPM-ALK xenografted in SCID mouse assessed as tumor stasis up to 100 mg/kg, po bid for 12 days. It is filed as functional, organism-based. The arrangement: dose 100 mg/kg.
For data set [10], the target named is T1, ALK tyrosine kinase receptor (Homo sapiens, UniProt Q9UM73). Kind of data set: Inhibition of ALK tyrosine phosphorylation in human Karpas-299 cells after 2 hrs in presence of mouse plasma. It is filed as cell-based.
T1 sequence (Q9UM73 whole entry): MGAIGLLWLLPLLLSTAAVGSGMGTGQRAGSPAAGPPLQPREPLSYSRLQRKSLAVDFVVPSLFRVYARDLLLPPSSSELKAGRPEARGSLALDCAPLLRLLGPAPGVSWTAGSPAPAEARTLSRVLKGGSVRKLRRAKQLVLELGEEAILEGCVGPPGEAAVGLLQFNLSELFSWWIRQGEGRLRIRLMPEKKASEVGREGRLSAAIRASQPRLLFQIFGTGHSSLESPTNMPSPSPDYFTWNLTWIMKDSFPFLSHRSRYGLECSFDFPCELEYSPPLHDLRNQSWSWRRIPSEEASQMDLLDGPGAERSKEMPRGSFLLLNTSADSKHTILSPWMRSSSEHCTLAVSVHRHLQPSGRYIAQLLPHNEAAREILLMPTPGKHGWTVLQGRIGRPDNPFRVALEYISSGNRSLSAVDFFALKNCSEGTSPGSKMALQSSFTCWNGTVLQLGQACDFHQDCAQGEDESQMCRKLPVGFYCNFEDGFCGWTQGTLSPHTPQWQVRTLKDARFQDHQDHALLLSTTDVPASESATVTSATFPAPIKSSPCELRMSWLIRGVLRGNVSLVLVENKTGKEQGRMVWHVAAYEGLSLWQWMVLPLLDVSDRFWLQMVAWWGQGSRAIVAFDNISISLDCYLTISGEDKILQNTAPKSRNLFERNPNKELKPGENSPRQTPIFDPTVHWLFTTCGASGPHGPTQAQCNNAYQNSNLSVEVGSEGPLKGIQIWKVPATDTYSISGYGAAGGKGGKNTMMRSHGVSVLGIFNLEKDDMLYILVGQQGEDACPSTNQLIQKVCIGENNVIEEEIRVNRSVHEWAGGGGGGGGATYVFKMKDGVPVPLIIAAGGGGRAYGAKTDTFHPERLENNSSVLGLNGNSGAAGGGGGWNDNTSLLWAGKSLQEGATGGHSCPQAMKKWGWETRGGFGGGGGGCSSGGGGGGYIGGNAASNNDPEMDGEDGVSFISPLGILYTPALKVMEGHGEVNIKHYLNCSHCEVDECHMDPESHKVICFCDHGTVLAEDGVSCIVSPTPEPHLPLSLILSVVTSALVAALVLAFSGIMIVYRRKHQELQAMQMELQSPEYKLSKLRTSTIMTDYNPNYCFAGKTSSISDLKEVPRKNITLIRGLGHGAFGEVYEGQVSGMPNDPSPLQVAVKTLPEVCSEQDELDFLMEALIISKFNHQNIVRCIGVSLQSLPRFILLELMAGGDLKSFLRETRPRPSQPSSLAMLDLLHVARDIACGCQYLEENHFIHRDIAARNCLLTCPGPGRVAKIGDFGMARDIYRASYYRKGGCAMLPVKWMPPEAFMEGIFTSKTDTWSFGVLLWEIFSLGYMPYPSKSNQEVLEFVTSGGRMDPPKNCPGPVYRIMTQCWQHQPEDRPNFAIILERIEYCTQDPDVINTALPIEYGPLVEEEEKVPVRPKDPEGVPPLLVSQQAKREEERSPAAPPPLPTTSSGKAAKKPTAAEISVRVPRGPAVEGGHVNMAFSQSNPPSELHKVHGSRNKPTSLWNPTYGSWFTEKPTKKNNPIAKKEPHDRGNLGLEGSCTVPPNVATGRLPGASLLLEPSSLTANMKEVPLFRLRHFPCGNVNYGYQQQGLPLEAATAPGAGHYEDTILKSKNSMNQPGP
Data set [11] can be described thus: AUC (0 to 12 hrs) in rat 30 mg/kg, po. Set-up: time < 12 hr, dose 30 mg/kg, route oral. The note with it: plasma. The data set is classed as ADME, organism-based. In short, it runs like this:
as §1

The nature of data set [12]: AUC (0 to 12 hrs) in rat 100 mg/kg, po. It is filed as ADME, organism-based. Set-up: time < 12 hr, dose 100 mg/kg, route oral. The note with it: plasma. The procedure, abridged: as §1
For data set [13], the target named is T1, ALK tyrosine kinase receptor. Kind of data set: Inhibition of human ALK cytoplasmic domain expressed in baculovirus using GST-PLCgamma as substrate preincubated for 15 mins before substrate addition measured after 1 hr by time resolved fluorescence assay.

In general, Cmax refers to the peak of the concentration-time curve. For orientation: AUC(0-t) means exposure summed from dosing to a finite time, without extrapolation to infinity. High values mean high exposure, low ones low exposure. In general, IC50 refers to the concentration that gives 50% inhibition.

As to `CCN1C(=O)CCCc2c1ccc(Nc1ncc(Cl)c(N[C@H]3[C@@H](C(N)=O)[C@@H]4C=C[C@H]3C4)n1)c2OC`, the Cmax in data set [1] was 1360 ng/mL; in [6], 1550 ng/mL; in data set [7] it was 1450 ng/mL; in data set [8], 925 ng/mL. Also, the Ratio in data set [2] and in data set [3] was 2 each time. Besides, the AUC(0-t) at 12 h in data set [4] was found to be 6020 ng·h/mL; in [5], 13800 ng·h/mL; in data set [11], 11800 ng·h/mL; in data set [12] it was 14000 ng·h/mL. Also, the result in data set [9] was Active. In data set [10], the IC50 is 45 nM.
As to `COc1c(Nc2ncc(Cl)c(N[C@H]3[C@@H](C(N)=O)[C@@H]4C=C[C@H]3C4)n2)ccc2c1CC[C@H](N1CCOCC1)CC2`, the IC50 in data set [13] is 35 nM; in data set [10], 120 nM.
